IDH1 R132H inh – blocks human IDH1 R132H reductase activity. O75874. diaphorase/resazurin fluorescence, 60 min. inhibition, % at 10 µM. 0.18% of 70,000 active; in the data active means inhibition above about 34%; inconclusive means no clear call, values can overlap the other calls; inactive means below about 11%;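 further: 0% = DMSO and 100% = no enzyme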
KDM4C inh – blocks human GASC-1 (KDM4C) demethylase activity; AID 720574; 0.15% of 96,000 active; GST-KDM4C 2-372, H3K9me3 peptide, LANCE TR-FRET; Q9H3R0; inhibition, % at 12.5 µM;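 active means mean replicate inhibition above about 25%, with at least 55% of replicates also reaching it, limit read from the data, passing the limit was not always enough; inconclusive means only one of those two conditions met; inactive means neither condition met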
Target sequence (Q9H3R0 2-372 limits assumed): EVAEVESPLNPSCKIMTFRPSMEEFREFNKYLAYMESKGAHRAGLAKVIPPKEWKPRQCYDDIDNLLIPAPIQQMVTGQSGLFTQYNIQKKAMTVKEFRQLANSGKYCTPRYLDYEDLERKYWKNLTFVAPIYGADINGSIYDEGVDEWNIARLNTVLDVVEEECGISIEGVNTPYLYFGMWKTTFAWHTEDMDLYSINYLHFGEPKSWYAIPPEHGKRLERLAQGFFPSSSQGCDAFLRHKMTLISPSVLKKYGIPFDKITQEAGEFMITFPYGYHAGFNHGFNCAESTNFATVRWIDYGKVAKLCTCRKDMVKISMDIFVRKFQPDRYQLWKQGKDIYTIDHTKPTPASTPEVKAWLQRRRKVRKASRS
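material = GST-tagged GASC-1 (JMJD2C) catalytic fragment, aa 2-372 | amount = enzyme final amount 10 nM | medium = HEPES buffer, pH 7.5, plus ascorbate | also added = H3K9me3 peptide substrate, Fe(II), 2-oxoglutarate | dosing = single dose | times = 30 min demethylation and 1 h detection at room temperature | detection = LANCE TR-FRET | read-out basis = Fall in 671/618 emission ratio as inhibition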
T cruzi growth-1 – T. cruzi proliferation inhibition | 5.9% of 77,000 active | inhibition, % at 8.34 µM | T. cruzi beta-gal in NIH3T3, GalScreen luminescence, 90 h;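 active means mean inhibition above about 93%, with at least 55% of replicates each passing it, limit read from the data, passing the limit was not always enough; inconclusive means only one of those two conditions holds; inactive means neither condition holds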
T cruzi growth-2 – blocks T. cruzi growth in NIH3T3 host cells; inhibition, % at 8.35 µM; 72% of 5,600 active; T. cruzi beta-gal in NIH3T3, GalScreen luminescence, 90 h; AID 651739; shares compounds with T cruzi growth-1;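 active means mean replicate inhibition above about 95% and at least 55% of replicates individually reaching it, limit read from the data; inconclusive means only one of the two criteria is met; inactive means neither criterion is met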
T cruzi growth-3 – Trypanosoma cruzi proliferation inhibition | shares compounds with T cruzi growth-1 | T. cruzi beta-gal in NIH3T3, GalScreen luminescence, 90 h | inhibition, % at 2.09 µM | 21% of 5,600 active;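 active means mean inhibition above about 95%, with at least 55% of replicates also reaching it, limit read from the data; inconclusive means meets just one of the two conditions; inactive means meets neither condition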;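 further: plate controls were neutral control median for no effect and positive control median for full effect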
NIH3T3 tox – cytotoxicity in mouse NIH/3T3 fibroblasts. shares compounds with T cruzi growth-1. NIH/3T3 viability, CellTiter-Glo ATP luminescence, 90 h. cytotoxicity (signal decrease), % at 8.35 µM. 14% of 5,600 active;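 active means mean signal decrease across replicates above about 35% based on untreated-well scatter, with enough replicates individually passing, limit read from the data; inconclusive means no rule stated though some were filed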;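 further: 0% = median of neutral control wells and 100% = median of positive control wells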
3T3 cytotox 2 – kills mouse NIH/3T3 fibroblasts; 56% of 5,600 active; shares compounds with T cruzi growth-1; NIH/3T3 viability, CellTiter-Glo ATP luminescence, 90 h; inhibition, % at 24.9 µM;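 active means mean loss of cell viability signal at or above a set limit, and enough replicates individually reaching it; inconclusive means meets only the mean limit or only the replicate share; inactive means meets neither condition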;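 further: 0% = median of neutral control wells and 100% = median of positive control wells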
* marks the source's active call; other numbers are inactive results; ? = inconclusive; . = no result given. The entries come from a sample that favours hits as a whole.

SMILES	IDH1 R132H inh	KDM4C inh	T cruzi growth-1	T cruzi growth-2	T cruzi growth-3	NIH3T3 tox	3T3 cytotox 2
C[C@@H]1CCCCO[C@@H](CN(C)CC2CC2)[C@@H](C)CN([C@H](C)CO)C(=O)c2cc(NC(=O)Nc3ccc(C(F)(F)F)cc3)ccc2O1	1	-1	98*	99*	107*	32	101*
O=C(C[C@H]1C[C@@H]2c3cc(NC(=O)Nc4ccccc4F)ccc3O[C@@H]2[C@@H](CO)O1)NC1CCCCC1	0	0	158*	?	27	6	19
C[C@@H]1CN([C@H](C)CO)C(=O)c2cc(NC(=O)NC3CCCCC3)ccc2O[C@@H](C)CCCCO[C@H]1CN(C)S(=O)(=O)c1cn(C)cn1	.	2	20	.	.	.	.
N#C[C@@H]1[C@@H](c2ccc(C#Cc3ccccc3F)cc2)[C@@H](CO)N1C(=O)C1CC1	.	1	78	.	.	.	.
COc1ccc(NC(=O)Nc2ccc3c(c2)C(=O)N([C@H](C)CO)C[C@H](C)[C@@H](CN(C)Cc2ccc(C(F)(F)F)cc2)OCCCC[C@H](C)O3)cc1	.	0	72	.	.	.	.
C[C@@H]1CCCCO[C@@H](CN(C)S(=O)(=O)c2ccccc2)[C@H](C)CN([C@@H](C)CO)C(=O)c2cc(NC(=O)Nc3ccccc3)ccc2O1	-3	0	20	.	.	.	.
Cc1noc(C)c1S(=O)(=O)Nc1ccc2c(c1)C(=O)N([C@H](C)CO)C[C@H](C)[C@H](CN(C)Cc1ccc(C(=O)Nc3ccccc3N)cc1)O2	.	-1	.	.	.	.	.
C[C@H]1CN([C@@H](C)CO)S(=O)(=O)c2ccc(/C=C/c3ccccc3)cc2O[C@H]1CN(C)C(=O)NC1CCCCC1	-2	12	128*	101*	89	-1	49*
O=NC(=O)c1cccc(C(=O)NNC=C2C=CN(O)C=C2)c1	-2	.	.	.	.	.	.
C[C@H]1CCCCO[C@@H](CN(C)C(=O)Nc2cccc3ccccc23)[C@@H](C)CN([C@@H](C)CO)C(=O)c2cc(NS(=O)(=O)c3ccc(F)cc3)ccc2O1	0	1	109*	107*	70	-16	0
COCC#Cc1ccc2c(c1)O[C@H](CN(C)Cc1cccnc1)[C@@H](C)CN([C@@H](C)CO)S2(=O)=O	7	0	105*	97*	89	33	64*
C[C@@H]1CN([C@@H](C)CO)S(=O)(=O)c2ccc(-c3ccncc3)cc2O[C@H]1CN(C)C(=O)c1ccc2c(c1)OCO2	1	-1	106*	99*	81	3	17
COc1ccc(-c2ccc([C@@H]3[C@@H](C#N)N(C(=O)C4CCOCC4)[C@H]3CO)cc2)cc1	.	-1	57	.	.	.	.
COc1ccccc1-c1ccc2c(c1)O[C@@H](CN(C)S(=O)(=O)c1ccc(F)cc1)[C@@H](C)CN([C@H](C)CO)S2(=O)=O	0	0	106*	99*	90	?	64*
C[C@@H]1CN([C@@H](C)CO)C(=O)c2cc(NC(=O)Nc3cccc4ccccc34)ccc2O[C@@H](C)CCCCO[C@H]1CN(C)Cc1ccc2c(c1)OCO2	1	-2	121*	106*	91	26	105*
COc1ccc(NC(=O)N(C)C[C@@H]2Oc3cc(-c4ccncc4)ccc3S(=O)(=O)N([C@@H](C)CO)C[C@@H]2C)cc1	-5	-1	48	.	.	.	.
COc1cccc(S(=O)(=O)N(C)C[C@@H]2OCc3cn(nn3)CCCC(=O)N([C@@H](C)CO)C[C@@H]2C)c1	.	-1	-110	.	.	.	.
CN(C)CCCNC(=O)C[C@@H]1CC[C@@H]2[C@H](COC[C@H](O)CN2CC2CC2)O1	.	-1	12	.	.	.	.
C[C@H]1CN([C@@H](C)CO)S(=O)(=O)c2ccc(C#Cc3ccccc3F)cc2O[C@H]1CN(C)CC1CCOCC1	-1	1	.	.	.	.	.
O=C(c1ccc2c(c1)OCO2)N1CCCCN2[C@@H](CO)[C@H](c3ccc(-c4ccccc4)cc3)[C@@H]2C1	.	-1	54	.	.	.	.
C[C@@H]1CN([C@H](C)CO)S(=O)(=O)c2ccc(C#Cc3ccccc3)cc2O[C@@H]1CN(C)C(=O)Cc1ccccn1	0	1	?	109*	73	24	58*
CC(C)CC#Cc1ccc2c(c1)O[C@H](CN(C)C(=O)c1cccc(F)c1)[C@@H](C)CN([C@@H](C)CO)S2(=O)=O	-2	-1	126*	99*	102*	25	106*
OC[C@@H]1Nc2ccc(C#Cc3ccc(F)cc3)cc2[C@H]2[C@@H]1CCN2Cc1ccc2c(c1)OCO2	.	0	142*	109*	108*	41*	104*
C[C@H]1CN([C@@H](C)CO)C(=O)c2cccc(NC(=O)c3cnccn3)c2O[C@@H]1CN(C)Cc1ccc(Cl)c(Cl)c1	.	1	109*	84	-3	-11	50*
Cc1ccc(S(=O)(=O)N(C)C[C@H]2Oc3ccc(NC(=O)NC4CCCCC4)cc3C(=O)N([C@H](C)CO)C[C@H]2C)cc1	1	1	-8	.	.	.	.
SMILES	IDH1 R132H inh	KDM4C inh	T cruzi growth-1	T cruzi growth-2	T cruzi growth-3	NIH3T3 tox	3T3 cytotox 2
C[C@@H]1CN([C@H](C)CO)C(=O)c2cc(C#CCc3ccccc3)cnc2O[C@H]1CN(C)CC1CCCC1	0	.	92	.	.	.	.
CCC(C)(NC(C)=O)C(=O)NC(Cc1c[nH]c2ccccc12)C(=O)NC(CCC(N)=O)C(=O)O (centres undefined)	0	.	.	.	.	.	.
C[C@@H]1CCCCO[C@@H](CN(C)C(=O)CCCN(C)C)[C@H](C)CN([C@H](C)CO)C(=O)c2cc(NS(=O)(=O)c3cn(C)cn3)ccc2O1	-3	-1	.	.	.	.	.
N#C[C@@H]1[C@@H](c2ccc(C3=CCCCC3)cc2)[C@@H](CO)N1C(=O)c1ccccn1	.	2	102*	72	3	-7	5
CC(C)NC(=O)N(C)C[C@@H]1OCCCC[C@@H](C)Oc2ccc(NS(=O)(=O)c3cn(C)cn3)cc2C(=O)N([C@@H](C)CO)C[C@H]1C	.	1	28	.	.	.	.
COCC(=O)N1C[C@@H](C)[C@H](OC)CN(C)C(=O)c2ccc(NC(=O)Nc3ccccc3)cc2OC[C@H]1C	0	-1	28	.	.	.	.
Cc1ccccc1S(=O)(=O)N(C)C[C@@H]1OCc2ccccc2-c2c(n(C)c3ccccc23)C(=O)N([C@@H](C)CO)C[C@@H]1C	-2	-2	83	.	.	.	.
CCCNC(=O)C[C@H]1C[C@@H]2c3cc(NC(=O)Nc4ccc(OC)cc4)ccc3O[C@@H]2[C@@H](CO)O1	0	0	41	.	.	.	.
COc1ccc(S(=O)(=O)Nc2ccc3c(c2)CC(=O)N([C@@H](C)CO)C[C@H](C)[C@@H](CN(C)Cc2ccccc2)O3)cc1	0	0	79	.	.	.	.
C[C@H]1CN([C@@H](C)CO)C(=O)c2cc(C#CCN(C)C)cnc2O[C@@H]1CN(C)C(=O)CCN1CCCCC1	0	1	-40	.	.	.	.
